Data on six compounds can be found in ChEMBL document CHEMBL1123248, “Chiral DNA gyrase inhibitors. 1. Synthesis and antimicrobial activity of the enantiomers of 6-fluoro-7-(1-piperazinyl)-1-(2'-trans-phenyl-1'-cyclopropyl)-1, 4-dihydro-4-oxoquinoline-3-carboxylic acid” (1986).

The structures appear in SMILES notation. Converted amounts (≈) assume the structure as drawn. Where only a bound is given, the exact number is not on record here.

Holding throughout (assay type): functional
The test system of experiment [1] is Klebsiella aerogenes. Nature of the experiment: The compound was tested for its antimicrobial activity against Enterobacter aerogenes ATCC 13048 (Ea) strain. The procedure, abridged:
(§1)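 MIC by twofold serial agar dilution in brain-heart infusion agar.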

In experiment [2] the test system is Escherichia coli. Nature of the experiment: The compound was tested for inhibition constant against DNA gyrase isolated from Escherichia coli.
Experiment [3] relates to Escherichia coli. Nature of the experiment: (§2) The compound was tested for its antimicrobial activity against Escherichia coli juhl (Ec) strain. In outline: (§3)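 MICs were determined by twofold agar dilution on brain-heart infusion agar.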
The subject of experiment [4] is Klebsiella pneumoniae. Nature of the experiment: The compound was tested for its antimicrobial activity against Klebsiella pneumoniae 8045 (Kp) strain. The procedure, abridged:
as §3

Experiment [5] relates to Micrococcus luteus. Nature of the experiment: The compound was tested for inhibition constant against DNA gyrase isolated from micrococcus luteus.
In experiment [6] the test system is Pseudomonas aeruginosa. Nature of the experiment: The compound was tested evaluated for its antimicrobial activity against Pseudomonas aeruginosa ( Pa(K)) strain. In outline: as §3
Experiment [7] concerns Pseudomonas aeruginosa. As to the kind of experiment: The compound was tested evaluated for its antimicrobial activity against Pseudomonas aeruginosa A5007 (Pa(5)) strain. The procedure, abridged: as §3
Experiment [8] has as its system Streptococcus pyogenes. As to the kind of experiment: The compound was tested for its antimicrobial activity against Streptococcus pyogenes 930 (Sp) strain. The procedure, abridged:
as §3

The subject of experiment [9] is Staphylococcus aureus. As to the kind of experiment: The compound was tested for its antimicrobial activity against Staphylococcus aureus CMX 68613 (Sa) strain. In outline:
as §1

For experiment [10], the system named is Enterococcus faecium. Nature of the experiment: The compound was tested for its antimicrobial activity against Streptococcus faecium ATCC 8043 (Sf) strain. In outline:
as §3

Experiment [11] relates to Staphylococcus epidermidis. Nature of the experiment: (§4) The compound was tested for its antimicrobial activity against Staphylococcus epidermidis 3519 (Se) strain. The procedure, abridged:
as §1

Experiment [12] has as its system Staphylococcus aureus. As to the kind of experiment: The compound was tested for its antimicrobial activity against Staphylococcus aureus ATCC 6538P (Sa(A)) strain. In outline:
as §3

Experiment [13] relates to Acinetobacter. Nature of the experiment: The compound was tested for its antimicrobial activity against Acinetobacter sp. CMX 669 (A) strain. In outline: as §3
For experiment [14], the system named is Micrococcus luteus. Nature of the experiment: The compound was tested for its antimicrobial activity against Micrococcus luteus (MI) strain. In outline:
as §3

The test system of experiment [15] is Escherichia coli. Described as §2. The procedure, abridged:
as §1
The source holds these as a separate data set.

Experiment [16] has as its system Staphylococcus epidermidis. Nature of the experiment: The compound was tested for its antimicrobial activity against Staphylococcus epidermidis 3519 (Se) strain. The procedure, abridged: as §1
Experiment [17] has as its system Streptococcus pyogenes. As to the kind of experiment: The compound was tested for its antimicrobial activity against Streptococcus pyogenes 930 (Sp) strain. In outline:
as §1

Experiment [18] deals with Enterococcus faecium. Nature of the experiment: The compound was tested for its antimicrobial activity against Streptococcus faecium ATCC 8043 (Sf) strain. In outline: as §1
Experiment [19] relates to Acinetobacter. As to the kind of experiment: The compound was tested for its antimicrobial activity against Acinetobacter sp. CMX 669 (A) strain. In outline:
as §1

For experiment [20], the system named is Pseudomonas aeruginosa. Nature of the experiment: The compound was tested evaluated for its antimicrobial activity against Pseudomonas aeruginosa ( Pa(K)) strain. The procedure, abridged: as §1
Experiment [21] relates to Escherichia coli. As to the kind of experiment: The compound was tested for its antimicrobial activity against Escherichia coli juhl (Ec) strain. The procedure, abridged:
as §3

In experiment [22] the test system is Klebsiella pneumoniae. As to the kind of experiment: microbe, parasite or virus in culture.
The subject of experiment [23] is Staphylococcus aureus. Nature of the experiment: The compound was tested for its antimicrobial activity against Staphylococcus aureus CMX 68613 (Sa) strain. The procedure, abridged:
as §3

Experiment [24] deals with Klebsiella aerogenes. Nature of the experiment: The compound was tested for its antimicrobial activity against Enterobacter aerogenes ATCC 13048 (Ea) strain. In outline: as §3
Experiment [25] relates to Pseudomonas aeruginosa. As to the kind of experiment: The compound was tested evaluated for its antimicrobial activity against Pseudomonas aeruginosa A5007 (Pa(5)) strain. In outline: as §1
The subject of experiment [26] is Staphylococcus epidermidis. The description is as §4. The procedure, abridged:
as §3
The source holds these as a separate data set.

The mark [27] stands for this setting: Pseudomonas aeruginosa, read-out: MIC.
The mark [28] stands for this setting: Streptococcus pyogenes, read-out: MIC.
Where [29] appears, read: Enterococcus faecium, ATCC 8043, read-out: MIC.
Setting [30] is: Staphylococcus aureus, ATCC 6538P, read-out: MIC.
[31] abbreviates: Escherichia coli, read-out: MIC.
Where [32] appears, read: Staphylococcus aureus, read-out: MIC.
Where [33] appears, read: Klebsiella aerogenes, ATCC 13048, read-out: MIC.

As usually defined, the Ki is a measure of affinity in units of concentration, obtained from inhibition or displacement. Low values mean a stronger hold on the target, high ones a looser hold on the target. In the case of `O=C(O)c1cn(C2C[C@@H]2c2ccccc2)c2cc(N3CCNCC3)c(F)cc2c1=O` (stereo partly specified), the MIC in experiment [1] was 12.5 µg/mL (≈ 30.7 µM); in [3], 12.5 µg/mL (≈ 30.7 µM); in experiment [4] it was 3.1 µg/mL (≈ 7.61 µM); in [6] (setting [27]), 100 µg/mL (≈ 245 µM); in [7], above 50 µg/mL; in [8] (setting [28]) it was 0.78 µg/mL (≈ 1.91 µM). Moreover, the MIC in [9] was found to be 0.78 µg/mL (≈ 1.91 µM); in experiment [10] (setting [29]), 1.56 µg/mL (≈ 3.83 µM); in experiment [11], 1.56 µg/mL (≈ 3.83 µM); in experiment [12] (setting [30]), 0.78 µg/mL (≈ 1.91 µM); in experiment [13] it was 6.2 µg/mL (≈ 15.2 µM); in [14] it was 0.39 µg/mL (≈ 0.957 µM). Further, the inhibitory constant (Ki) was determined as 12.1 µg/mL (≈ 29.7 µM) in experiment [2] (Escherichia coli) and 9.6 µg/mL (≈ 23.6 µM) in experiment [5] (Micrococcus luteus).

In the case of `O=C(O)c1cn(-c2ccccc2)c2cc(N3CCNCC3)c(F)cc2c1=O`, the MIC was found to be 0.2 µg/mL (≈ 0.544 µM) in experiment [15]; 0.39 µg/mL (≈ 1.06 µM) in experiment [1]; 0.78 µg/mL (≈ 2.12 µM) in [7]; 1.56 µg/mL (≈ 4.25 µM) in experiment [16]; 1.56 µg/mL (≈ 4.25 µM) in experiment [17]; 0.39 µg/mL (≈ 1.06 µM) in experiment [9]. Moreover, the MIC is 12.5 µg/mL (≈ 34 µM) in [18], 0.78 µg/mL (≈ 2.12 µM) in [19], 1.56 µg/mL (≈ 4.25 µM) in [20] and 0.39 µg/mL (≈ 1.06 µM) in [12] (setting [30]).

For `O=C(O)c1cn(C2C[C@H]2c2ccccc2)c2cc(N3CCNCC3)c(F)cc2c1=O` (stereo in doubt; 5), the MIC was 50 µg/mL (≈ 123 µM) in experiment [21] (setting [31]); 12.5 µg/mL (≈ 30.7 µM) in [22]; 100 µg/mL (≈ 245 µM) in experiment [6]; 100 µg/mL (≈ 245 µM) in experiment [6] (setting [27]); above 100 µg/mL in [7]; 3.1 µg/mL (≈ 7.61 µM) in [16]. The MIC in experiment [8] (setting [28]) was 3.1 µg/mL (≈ 7.61 µM); in [23] (setting [32]) it was 3.1 µg/mL (≈ 7.61 µM); in experiment [10] (setting [29]) it was 6.2 µg/mL (≈ 15.2 µM); in experiment [12] (setting [30]) it was 3.1 µg/mL (≈ 7.61 µM); in experiment [24] (setting [33]), 50 µg/mL (≈ 123 µM); in [13], 100 µg/mL (≈ 245 µM). The Ki in experiment [2] (Escherichia coli) is 14.2 µg/mL (≈ 34.9 µM); in [5] it was 38 µg/mL (≈ 93.3 µM).

For `O=C(O)c1cn(C2C[C@H]2c2ccccc2)c2cc(N3CCNCC3)c(F)cc2c1=O` (stereo in doubt; 14), the MIC is 25 µg/mL (≈ 61.4 µM) in [21]; 6.2 µg/mL (≈ 15.2 µM) in experiment [4]; above 100 µg/mL in experiment [25]; 1.56 µg/mL (≈ 3.83 µM) in experiment [26]; 1.56 µg/mL (≈ 3.83 µM) in experiment [8]; 1.56 µg/mL (≈ 3.83 µM) in experiment [23]. For the same compound, the MIC in experiment [10] is 3.1 µg/mL (≈ 7.61 µM); in experiment [12], 1.56 µg/mL (≈ 3.83 µM); in experiment [24], 50 µg/mL (≈ 123 µM); in [13] it was 25 µg/mL (≈ 61.4 µM); in experiment [14], 0.39 µg/mL (≈ 0.957 µM). For the same compound, the results for the inhibitory constant (Ki) in experiment [2] and in experiment [5] were 15.2 µg/mL (≈ 37.3 µM) and 13.7 µg/mL (≈ 33.6 µM), respectively.

In the case of `O=C(O)c1cn(C2CC2)c2cc(N3CCNCC3)c(F)cc2c1=O` [CIPROFLOXACIN], the Ki in [2] (Escherichia coli) worked out at 0.9 µg/mL (≈ 2.72 µM); in experiment [5] (Micrococcus luteus), 38 µg/mL (≈ 115 µM). Moreover, the MIC was found to be 0.05 µg/mL (≈ 0.151 µM) in [6] (setting [27]); 0.1 µg/mL (≈ 0.302 µM) in experiment [25]; 0.2 µg/mL (≈ 0.604 µM) in [26]; 0.39 µg/mL (≈ 1.18 µM) in experiment [8] (setting [28]); 0.2 µg/mL (≈ 0.604 µM) in [23] (setting [32]); 0.39 µg/mL (≈ 1.18 µM) in experiment [10] (setting [29]). In addition, the MIC in experiment [12] (setting [30]) stood at 0.2 µg/mL (≈ 0.604 µM); in [24] (setting [33]) it was 0.05 µg/mL (≈ 0.151 µM); in [13], 3.1 µg/mL (≈ 9.36 µM); in [14], 1.56 µg/mL (≈ 4.71 µM).

For `CCn1cc(C(=O)O)c(=O)c2cc(F)c(N3CCNCC3)cc21` [NORFLOXACIN], the MIC in experiment [21] (setting [31]) is 0.1 µg/mL (≈ 0.313 µM); in [1], 0.2 µg/mL (≈ 0.626 µM); in experiment [4] it was 0.1 µg/mL (≈ 0.313 µM); in [6] (setting [27]), 0.39 µg/mL (≈ 1.22 µM); in [25], 0.39 µg/mL (≈ 1.22 µM); in [8] (setting [28]), 3.1 µg/mL (≈ 9.71 µM). Besides, the MIC in experiment [23] (setting [32]) was found to be 0.78 µg/mL (≈ 2.44 µM); in experiment [10] (setting [29]), 0.78 µg/mL (≈ 2.44 µM); in experiment [11], 1.56 µg/mL (≈ 4.89 µM); in experiment [12] (setting [30]), 0.78 µg/mL (≈ 2.44 µM); in experiment [13] it was 6.2 µg/mL (≈ 19.4 µM). In addition, the inhibitory constant (Ki) is 1 µg/mL (≈ 3.13 µM) in experiment [2] (Escherichia coli) and 72 µg/mL (≈ 225 µM) in [5] (Micrococcus luteus).
